In ChEMBL document CHEMBL1133726, “Structure-activity relationships in platelet-activating factor (PAF). 10. From PAF antagonism to inhibition of HIV-1 replication” (J Med Chem, 2000):

What was measured:
[1] = system: Human immunodeficiency virus 1; assay: Cytotoxic concentration against monocyte-derived macrophage infected by the HIV-1/Ba-L strain using neutral red staining assay.; assay type: functional
In short: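 Compound-exposed MDM, with drug renewed twice weekly, were checked microscopically during culture. At the end of culture they were stained with neutral red, and CC50 was calculated from the optical density values. The assay was repeated with cells from a second blood donor.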

[2] = system: Human immunodeficiency virus 1; assay: Percent inhibition at 100 uM dose of HIV-1 replication using monocyte-derived macrophages infected by the HIV-1/Ba-L strain.; assay type: functional
In short: (§1)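 Human monocytes were elutriated from seronegative donor PBMC and differentiated 7 days into MDM in RPMI 1640 with 10% heat-inactivated FCS. 1 million MDM were pretreated 1 h with compound and infected with 10 000 TCID50 (0.01 moi) HIV-1/Ba-L, then washed at 24 h. Medium and drug were renewed twice weekly. Read-out was supernatant RT activity, with a second donor repeat; mean ± SD.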

Oryctolagus cuniculus = organism: Oryctolagus cuniculus; assay: Inhibition of PAF-induced platelet aggregation was determined using platelet rich plasma (PRP) of New Zealand rabbits.; assay type: functional
In short: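 Rabbit platelet-rich plasma was incubated and stirred with antagonist for 2 min, then challenged with 2.5 nM PAF. Antagonist solutions in EtOH spanned 10^-2 to 10^-7 M. Aggregation was followed by continuous light-transmission recording and compared with PAF alone. IC50 came from dose-response curves (5-6 determinations).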

[3] = system: Human immunodeficiency virus 1; assay: Antiviral activity towards inhibition of HIV-1 replication using monocyte-derived macrophage infected by the HIV-1/Ba-L strain.; assay type: functional, organism-based; in short: as §1
[4] = system: Human immunodeficiency virus 1; assay: Percent inhibition at 10 uM dose of HIV-1 replication using monocyte-derived macrophage infected by the HIV-1/Ba-L strain.; assay type: functional; in short: as §1
[5] = system: Human immunodeficiency virus 1; assay: Antiviral activity towards inhibition of replication of HIV-1-DAS infected monocyte-derived macrophage; assay type: functional, organism-based

SMILES	CC50 [1]	inhibition at 100 µM [2]	IC50 (Oryctolagus cuniculus)	IC50 [3]	inhibition at 10 µM [4]	IC50 [5]
COc1cc(C(=O)N2CCN(C(=O)c3cc(OC)c(OC)c(OC)c3)C(COC(=O)C(C)(C)C)C2)cc(OC)c1OC (stereo not given)	> 100 µM	25%	0.1 µM	–	–	–
CCCN(CCC)C(=O)OCC1CN(C(=O)c2cc(OC)c(OC)c(OC)c2)CCN1C(=O)c1cc(OC)c(OC)c(OC)c1 (stereo not given)	> 100 µM	66%	0.37 µM	–	–	–
COc1cc(C(=O)N2CCN(C(=O)c3cc(OC)c(OC)c(OC)c3)C(COC(=O)NC(C)CC(C)C)C2)cc(OC)c1OC (stereo not given)	> 100 µM	-2%	0.28 µM	–	–	–
COc1cc(C(=O)N2CCN(C(=O)c3cc(OC)c(OC)c(OC)c3)C(COC(=O)NCC(C)(C)C)C2)cc(OC)c1OC (stereo not given)	> 100 µM	74%	1 µM	–	–	–
COc1cc(C(=O)N2CCN(C(=O)c3cc(OC)c(OC)c(OC)c3)C(COC(=O)N3CCCC3)C2)cc(OC)c1OC (stereo not given)	> 100 µM	–	10 µM	> 100 µM	–	–
CCC1CN(C(=O)c2cc(OC)c(OC)c(OC)c2)CCN1C(=O)c1cc(OC)c(OC)c(OC)c1 (stereo not given)	> 100 µM	–	0.46 µM	230 µM	–	–
COc1cc(C(=O)N2CCN(C(=O)c3cc(OC)c(OC)c(OC)c3)C(C)C2)cc(OC)c1OC (stereo not given)	> 100 µM	–	0.56 µM	66 µM	–	–
CCCCCCCCCCC1CN(C(=O)c2cc(OC)c(OC)c(OC)c2)CCN1C(=O)c1cc(OC)c(OC)c(OC)c1 (stereo not given)	> 50 µM	–	0.24 µM	–	40%	–
COc1cc(C(=O)N2CCN(C(=O)c3cc(OC)c(OC)c(OC)c3)C(CNC(=O)C(C)(C)C)C2)cc(OC)c1OC (stereo not given)	> 100 µM	–	> 100 µM	> 100 µM	–	–
COc1cc(C(=O)N2CCN(C(=O)c3cc(OC)c(OC)c(OC)c3)C(COC(=O)N3CCCCC3)C2)cc(OC)c1OC (stereo not given)	> 100 µM	–	0.08 µM	95 µM	–	–
COc1cc(C(=O)N2CCN(C(=O)c3cc(OC)c(OC)c(OC)c3)CC2)cc(OC)c1OC	> 100 µM	–	1.78 µM	> 100 µM	–	–
COc1cc(C(=O)N2CCN(C(=O)c3cc(OC)c(OC)c(OC)c3)C(COC(=O)NC(C)(C)C)C2)cc(OC)c1OC (stereo not given)	> 100 µM	52%	0.13 µM	–	–	–
COc1cc(C(=O)N2CCN(C(=O)c3cc(OC)c(OC)c(OC)c3)C(CO)C2)cc(OC)c1OC (stereo not given)	> 100 µM	–	1.27 µM	> 100 µM	–	–
NC(=O)c1ccn2c1CS[C@@H]2c1cccnc1 (racemic) [DACOPAFANT]	–	–	16 µM	–	–	–
NC(=O)c1ccn2c1CS[C@@H]2c1cccnc1 [DACOPAFANT]	–	–	–	–	–	50 µM
CCN(CC)C(=O)OCC1CN(C(=O)c2cc(OC)c(OC)c(OC)c2)CCN1C(=O)c1cc(OC)c(OC)c(OC)c1 (stereo not given) [PMS-601]	> 1000 µM	95%	8 µM	11 µM	–	–
